Reference: ChEMBL document CHEMBL3046823, “Insect muscarinic acetylcholine receptor: pharmacological and toxicological profiles of antagonists and agonists” (J Agric Food Chem, 2007)

Tests used:
Musca domestica [1] = experiment: Toxicity to Musca domestica (house fly) assessed as mortality at 25 ug/fly measured after 1 hr; type: functional
Outline: (§1)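 Insecticide-susceptible adult female Musca (~25 mg) received PPP (2.5 µg/fly in 0.5 µL acetone, abdominal ventrum), then 90 min at room temperature. The compound (active ingredient) was given by intrathoracic injection in 0.22 µL water or 25-50% Me2SO/water. Mortality was scored at 0.5, 1.0, 1.5, 2.5 and 24 h.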

Musca domestica [2] = experiment: Toxicity to Musca domestica (house fly) assessed as mortality at 25 ug/fly measured after 0.5 hr; type: functional; outline: as §1
Musca domestica [3] = experiment: Toxicity to Musca domestica (house fly) assessed as mortality at 25 ug/fly measured after 24 hr; type: functional; outline: as §1
[4] = target: T1, Muscarinic acetylcholine receptor DM1 (Drosophila melanogaster, UniProt P16395); experiment: Displacement of [3H]QNB from Drosophila melanogaster mAChR by scintillation counting
T1 sequence (P16395 whole entry): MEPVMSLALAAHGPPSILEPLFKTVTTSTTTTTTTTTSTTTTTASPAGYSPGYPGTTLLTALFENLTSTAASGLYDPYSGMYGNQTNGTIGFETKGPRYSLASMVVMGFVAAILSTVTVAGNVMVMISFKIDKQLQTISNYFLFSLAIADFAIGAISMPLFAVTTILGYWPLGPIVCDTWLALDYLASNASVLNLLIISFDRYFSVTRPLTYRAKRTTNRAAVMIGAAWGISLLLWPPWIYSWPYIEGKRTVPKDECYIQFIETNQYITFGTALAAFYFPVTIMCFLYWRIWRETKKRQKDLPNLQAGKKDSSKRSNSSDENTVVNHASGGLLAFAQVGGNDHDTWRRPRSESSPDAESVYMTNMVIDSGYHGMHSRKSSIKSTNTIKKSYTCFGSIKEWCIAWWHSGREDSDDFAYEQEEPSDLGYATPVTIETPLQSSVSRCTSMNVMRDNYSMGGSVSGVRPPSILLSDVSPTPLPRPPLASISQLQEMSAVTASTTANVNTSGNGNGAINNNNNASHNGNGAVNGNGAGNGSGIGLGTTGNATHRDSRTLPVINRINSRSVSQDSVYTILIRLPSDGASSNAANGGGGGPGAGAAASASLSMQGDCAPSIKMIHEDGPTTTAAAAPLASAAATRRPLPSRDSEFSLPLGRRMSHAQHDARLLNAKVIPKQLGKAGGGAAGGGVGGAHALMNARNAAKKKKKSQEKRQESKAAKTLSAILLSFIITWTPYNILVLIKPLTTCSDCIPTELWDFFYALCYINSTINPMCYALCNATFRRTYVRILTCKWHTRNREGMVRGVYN

Musca domestica [5] = experiment: Toxicity to Musca domestica (house fly) assessed as mortality at 25 ug/fly measured after 1.5 hr; type: functional; outline: as §1
Musca domestica [6] = experiment: Toxicity to Musca domestica (house fly) assessed as mortality at 75 ug/fly measured after 1.5 hr; type: functional; outline: as §1
[7] = target: T1, Muscarinic acetylcholine receptor DM1; experiment: Displacement of [3H]AF-DX 384 from Drosophila melanogaster mAChR by scintillation counting
Musca domestica [8] = experiment: Toxicity to Musca domestica (house fly) assessed as mortality at 75 ug/fly measured after 2.5 hr; type: functional; outline: as §1
Musca domestica [9] = experiment: Toxicity to Musca domestica (house fly) assessed as mortality at 25 ug/fly measured after 2.5 hr; type: functional; outline: as §1
Musca domestica [10] = experiment: Toxicity to Musca domestica (house fly) assessed as mortality at 75 ug/fly measured after 0.5 hr; type: functional; outline: as §1
Musca domestica [11] = experiment: Toxicity to Musca domestica (house fly) assessed as mortality at 75 ug/fly measured after 24 hr; type: functional; outline: as §1
Musca domestica [12] = experiment: Toxicity to Musca domestica (house fly) assessed as mortality at 75 ug/fly measured after 1 hr; type: functional; outline: as §1
[13] = target: Muscarinic acetylcholine receptor DM1 (Drosophila melanogaster) (UniProt P16395); experiment: Displacement of [3H]QNB from Drosophila melanogaster mAChR at 100000 nM by scintillation counting
Sequence of Muscarinic acetylcholine receptor DM1 (Drosophila melanogaster) (P16395 whole entry): as above

[14] = target: Muscarinic acetylcholine receptor DM1 (Drosophila melanogaster) (UniProt P16395); experiment: Displacement of [3H]AF-DX 384 from Drosophila melanogaster mAChR at 100000 nM by scintillation counting
Musca domestica [15] = experiment: Toxicity to Musca domestica (house fly) assessed as mortality at 6.25 ug/fly measured after 24 hr; type: functional; outline: as §1
Musca domestica [16] = experiment: Toxicity to Musca domestica (house fly) assessed as mortality at 6.25 ug/fly measured after 2.5 hr; type: functional; outline: as §1
Musca domestica [17] = experiment: Toxicity to Musca domestica (house fly) assessed as mortality at 6.25 ug/fly measured after 1 hr; type: functional; outline: as §1
Musca domestica [18] = experiment: Toxicity to Musca domestica (house fly) assessed as mortality at 6.25 ug/fly measured after 1.5 hr; type: functional; outline: as §1
Musca domestica [19] = experiment: Toxicity to Musca domestica (house fly) assessed as mortality at 6.25 ug/fly measured after 0.5 hr; type: functional; outline: as §1
Musca domestica [20] = experiment: Toxicity to Musca domestica (house fly) assessed as mortality at 7.5 ug/fly measured after 2.5 hr; type: functional; outline: as §1
Musca domestica [21] = experiment: Toxicity to Musca domestica (house fly) assessed as mortality at 7.5 ug/fly measured after 1.5 hr; type: functional; outline: as §1
Musca domestica [22] = experiment: Toxicity to Musca domestica (house fly) assessed as mortality at 7.5 ug/fly measured after 0.5 hr; type: functional; outline: as §1
Musca domestica [23] = experiment: Toxicity to Musca domestica (house fly) assessed as mortality at 7.5 ug/fly measured after 1 hr; type: functional; outline: as §1
Musca domestica [24] = experiment: Toxicity to Musca domestica (house fly) assessed as mortality at 7.5 ug/fly measured after 24 hr; type: functional; outline: as §1
Musca domestica [25] = experiment: Ex vivo inhibition of [3H]QNB binding in brain of Musca domestica (house fly) at 25 ug/fly measured after 24 hr; type: functional
Outline: (§2)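 Adult female houseflies pretreated with PPP (2.5 µg/fly, topical in acetone, 90 min), then dosed by intrathoracic injection in 0.22 µL water or 25-50% Me2SO/water. Heads were taken 0.5 or 24 h later and homogenized (50 per batch) in 50 mM sodium phosphate pH 7.4. Filtrate (~800 µg protein) was bound with 0.5 nM [3H]QNB, 60 min, 25 °C. Values are relative to vehicle-treated flies; 6−8 measurements over two experiments.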

Musca domestica [26] = experiment: Ex vivo inhibition of [3H]QNB binding in brain of Musca domestica (house fly) at 7.5 ug/fly measured after 24 hr; type: functional; outline: as §2
Musca domestica [27] = experiment: Ex vivo inhibition of [3H]QNB binding in brain of Musca domestica (house fly) at 7.5 ug/fly measured after 0.5 hr; type: functional; outline: as §2
Musca domestica [28] = experiment: Ex vivo inhibition of [3H]QNB binding in brain of Musca domestica (house fly) at 25 ug/fly measured after 0.5 hr; type: functional; outline: as §2
Musca domestica [29] = experiment: Ex vivo inhibition of [3H]QNB binding in brain of Musca domestica (house fly) at 75 ug/fly measured after 0.5 hr; type: functional; outline: as §2
Musca domestica [30] = experiment: Ex vivo inhibition of [3H]QNB binding in brain of Musca domestica (house fly) at 75 ug/fly measured after 24 hr; type: functional; outline: as §2

SMILES | Activity (Musca domestica [1]) [%] | Activity (Musca domestica [2]) [%] | Activity (Musca domestica [3]) [%] | Ki [4] [nM] | Activity (Musca domestica [5]) [%] | Activity (Musca domestica [6]) [%] | Ki [7] [nM] | Activity (Musca domestica [8]) [%] | Activity (Musca domestica [9]) [%] | Activity (Musca domestica [10]) [%] | Activity (Musca domestica [11]) [%] | Activity (Musca domestica [12]) [%] | also measured
C[N+]1(C)[C@@H]2CC[C@H]1C[C@@H](OC(=O)C(CO)c1ccccc1)C2.O=[N+]([O-])[O-] (some centres undefined) [METHYLATROPINE NITRATE] | 7 | 17 | 13 | 2.4 | 7 | 20 | 1.8 | 20 | 7 | 23 | 7 | 23 | –
O=[N+]([O-])/N=C1\NCCN1Cc1ccc(Cl)nc1 | – | – | – | – | – | – | – | – | – | – | – | – | inhibition [13]: 1%; inhibition [14]: 3%
O=C1CCCN1CC#CCN1CCCC1 [OXOTREMORINE] | – | – | – | 19400 | – | – | 21500 | – | – | – | – | – | –
CCOP(=O)(OCC)Oc1nc(Cl)c(Cl)cc1Cl [CHLORPHRIFOS OXON] | – | – | – | > 100000 | – | – | > 100000 | – | – | – | – | – | inhibition [13]: 17%; inhibition [14]: 29%
Cc1ccc(C[N+](C)(C)C)o1 [5-METHYLFURMETHIODIDE] | – | – | – | 14900 | – | – | 12300 | – | – | – | – | – | –
CCCN(CCC)CC1CCCCN1CCNC(=O)N1c2ccccc2C(=O)Nc2cccnc21 (centres undefined) | – | – | – | 4.8 | – | – | 6.1 | – | – | – | – | – | Activity (Musca domestica [15]): 3%; Activity (Musca domestica [16]): 3%; Activity (Musca domestica [17]): 3%; Activity (Musca domestica [18]): 3%; Activity (Musca domestica [19]): 30%
COc1ccccc1CNCCCCCCNCCCCCCCCNCCCCCCNCc1ccccc1OC.Cl.Cl.Cl.Cl [METHOCTRAMINE HYDROCHLORIDE] | 100 | 100 | 100 | 2850 | 100 | – | 3860 | – | 100 | – | – | – | Activity (Musca domestica [20]): 0%; Activity (Musca domestica [21]): 0%; Activity (Musca domestica [22]): 17%; Activity (Musca domestica [23]): 10%; Activity (Musca domestica [24]): 3%
CCOC(=O)c1c(C)[nH]c2ccc3c(c12)CN1CCc2cc(OC)ccc2C1O3 (centres undefined) | 13 | 20 | 13 | 1030 | 13 | – | 1430 | – | 13 | – | – | – | –
C[N+]1(C)CCC(OC(=O)C(c2ccccc2)c2ccccc2)CC1.[I-] [4-DAMP] | 47 | 60 | 10 | 15 | 40 | 57 | 18 | 60 | 20 | 100 | 33 | 67 | Activity (Musca domestica [20]): 3%; inhibition (INH) (Musca domestica [25]): 59%; Activity (Musca domestica [21]): 7%; inhibition (INH) (Musca domestica [26]): 49%; inhibition (INH) (Musca domestica [27]): 79%; Activity (Musca domestica [22]): 10%; inhibition (INH) (Musca domestica [28]): 92%; Activity (Musca domestica [23]): 10%; Activity (Musca domestica [24]): 7%
CN1[C@@H]2CC[C@H]1C[C@@H](OC(=O)N1Cc3ccccc3NC1=O)C2 | 17 | 23 | 0 | 640 | 10 | 23 | 570 | 17 | 0 | 70 | 7 | 43 | –
C[C@H](C1=C(CCN(C)C)Cc2ccccc21)c1ccccn1 | 70 | 100 | 3 | 510 | 40 | 100 | 660 | 97 | 17 | 100 | 23 | 100 | Activity (Musca domestica [20]): 0%; inhibition (INH) (Musca domestica [25]): 0%; Activity (Musca domestica [21]): 0%; inhibition (INH) (Musca domestica [29]): 81%; Activity (Musca domestica [22]): 10%; inhibition (INH) (Musca domestica [30]): 28%; inhibition (INH) (Musca domestica [28]): 41%; Activity (Musca domestica [23]): 0%; Activity (Musca domestica [24]): 0%
Cc1noc(C2CN3CCC2CC3)n1 (centres undefined) | 20 | 47 | 3 | 1320 | 13 | 60 | 1330 | 33 | 3 | 100 | 13 | 83 | inhibition (INH) (Musca domestica [25]): 9%; inhibition (INH) (Musca domestica [29]): 80%; inhibition (INH) (Musca domestica [30]): 16%; inhibition (INH) (Musca domestica [28]): 49%
C#CCOC(=O)C1=CCCN(C)C1 [ARECAIDINE PROPARGYL ESTER] | 0 | 17 | 0 | 4490 | 0 | 100 | 5200 | 100 | 0 | 100 | 87 | 100 | –
CC(=O)OC1CN2CCC1CC2 (centres undefined) [ACECLIDINE] | 3 | 33 | 0 | 130000 | 3 | 27 | 114000 | 10 | 3 | 100 | 3 | 30 | –
CCN(CC)CC1CCCCN1CC(=O)N1c2ccccc2C(=O)Nc2cccnc21 (centres undefined) [OTENZEPAD] | – | – | – | 1220 | – | – | 1380 | – | – | – | – | – | Activity (Musca domestica [15]): 3%; Activity (Musca domestica [16]): 10%; Activity (Musca domestica [17]): 10%; Activity (Musca domestica [18]): 10%; Activity (Musca domestica [19]): 17%
CN1CCN(CC(=O)N2c3ccccc3C(=O)Nc3cccnc32)CC1 [PIRENZEPINE] | 7 | 20 | 7 | 430 | 7 | 20 | 390 | 13 | 7 | 27 | 10 | 27 | –
O=[N+]([O-])NC1=NCCN1Cc1ccc(Cl)nc1 [IMIDACLOPRID] | – | – | – | > 100000 | – | – | > 100000 | – | – | – | – | – | –
Br.CN1[C@@H]2C[C@@H](OC(=O)[C@H](CO)c3ccccc3)C[C@H]1[C@@H]1O[C@@H]12.O.O.O [SCOPOLAMINE HYDROBROMIDE] | 3 | 10 | 3 | – | 3 | 0 | – | 0 | 3 | 20 | 0 | 3 | –
CCOP(=O)(OCC)Oc1ccc([N+](=O)[O-])cc1 [PARAOXON] | – | – | – | > 100000 | – | – | > 100000 | – | – | – | – | – | inhibition [13]: 0%; inhibition [14]: 13%
CC#CCOC(=O)C1=CCCN(C)C1 [ARECAIDINE BUT-2-YNYL ESTER] | 3 | 3 | 3 | 1500 | 3 | 9 | 1560 | 8 | 3 | 10 | 4 | 9 | –
CC[C@@H]1C(=O)OC[C@@H]1Cc1cncn1C [PILOCARPINE] | 0 | 3 | 0 | – | 0 | 10 | – | 7 | 0 | 67 | 7 | 23 | –
